Experimental data published in ChEMBL document CHEMBL4350976, “Sequence modification of heptapeptide selected by phage display as homing device for HT-29 colon cancer cells to improve the anti-tumour activity of drug delivery systems” (Eur J Med Chem, 2019).
Values belong to the compound of their own block, whether it stands above or below them. Where a SMILES comes first, the peptide text is derived from it. The star is where a group is joined. X1 = COc1cccc2c1C(=O)c1c(O)c3c(c(O)c1C2=O)C[C@@](O)(/C(C)=N/OCC(=O)*)C[C@@H]3O[C@H]1C[C@H](N)[C@H](O)[C@H](C)O1

Tests used:
[1] = system: NCI-H1975; experiment: Cytostatic activity against human NCI-H1975 cells preincubated for 24 hrs under serum free condition followed by compound washout and further incubation for 48 hrs in presence of serum by MTT assay; assay type: functional, cell-based
Outline: (§1)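 Cells were grown at 37 °C in 5% CO2 in medium with 10% heat-inactivated FBS (20% for OVCAR-3) plus penicillin/streptomycin. The medium was RPMI-1640 for most lines, DMEM for U-87 MG and MRC-5, and IMDM for PE/CA-PJ lines. Seeding was 3×10^3–10×10^3 cells per well. Cells had 24 h compound exposure, a wash, and 48 h further culture. Read-out was MTT, normalized to untreated cells and fitted by nonlinear regression for IC50.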

[2] = Toxicity in SCID mouse xenografted with human HT-29 cells assessed as body weight loss at 1 mg/kg, ip administered once a week (on day 13 and 20) starting from 13 days post inoculation measured upto 23 days post inoculation; assay type: organism-based; conditions: in vivo
[3] = system: HT-29; experiment: Antitumor activity against human HT-29 cells xenografted in SCID mouse assessed as tumor growth inhibition by measuring decrease in tumor weight at 1 mg/kg, ip administered once a week (on day 13 and 20) starting from 13 days post inoculation measured at day 23 post inoculation relative to control; assay type: functional; conditions: HT-29, ip
[4] = system: HepG2; experiment: Cytostatic activity against human HepG2 cells preincubated for 24 hrs under serum free condition followed by compound washout and further incubation for 48 hrs in presence of serum by MTT assay; assay type: functional, cell-based; outline: as §1
[5] = system: NCI-H1650; experiment: Cytostatic activity against human NCI-H1650 cells preincubated for 24 hrs under serum free condition followed by compound washout and further incubation for 48 hrs in presence of serum by MTT assay; assay type: functional, cell-based; outline: as §1
[6] = Drug uptake in nucleus of human HT-29 cells assessed as increase in fluorescence at 50 uM after 90 mins by fluorescence based confocal microscopic analysis; assay type: ADME, subcellular; conditions: ht-29, 1.5 h
Outline: (§2)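 HT-29 cells were incubated with 50 µM compound in RPMI for 90 min. Imaging was by confocal microscopy, with Dau detected at 550–600 nm emission.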

[7] = system: HCT-116; experiment: Cytostatic activity against human HCT116 cells preincubated for 24 hrs under serum free condition followed by compound washout and further incubation for 48 hrs in presence of serum by MTT assay; assay type: functional, cell-based; outline: as §1
[8] = Cytostatic activity against human PE/CA-PJ15 cells preincubated for 24 hrs under serum free condition followed by compound washout and further incubation for 48 hrs in presence of serum by MTT assay; assay type: functional, cell-based; outline: as §1
[9] = system: HT-29; experiment: Antitumor activity against human HT-29 cells xenografted in SCID mouse assessed as tumor growth inhibition by measuring decrease in tumor growth at 1 mg/kg, ip administered once per week for 2 times starting from 13 days post inoculation measured at day 23 post inoculation; conditions: HT-29, ip
[10] = system: HT-29; experiment: Antitumor activity against human HT-29 cells xenografted in SCID mouse assessed as decrease in number of Ki-67 positive cells measured as proliferation index at 1 mg/kg, ip administered once a week (on days 13 and 20) starting from 13 days post inoculation measured at day 23 post inoculation by KI-67-staining based light microscopic analysis (reference value: 100%); assay type: functional; set-up: scale not given: the % may be the effect or the level left
Outline: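 Tumours from the SCID HT-29 orthotopic study were formalin-fixed and paraffin-embedded, cut at 2 µm, and given citrate pH 6 retrieval at 98 °C for 40 min. They were stained with anti-human Ki-67 (1:40, 1 h RT), then a biotinylated link, HRP polymer and AEC. Ki-67+ cells were counted in 5 fields per tumour at 40× magnification. The proliferation index is the % positive cells.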

[11] = system: PC-3; experiment: Cytostatic activity against human PC3 cells preincubated for 24 hrs under serum free condition followed by compound washout and further incubation for 48 hrs in presence of serum by MTT assay; assay type: functional, cell-based; outline: as §1
[12] = system: PANC-1; experiment: Cytostatic activity against human PANC1 cells preincubated for 24 hrs under serum free condition followed by compound washout and further incubation for 48 hrs in presence of serum by MTT assay; assay type: functional, cell-based; outline: as §1
[13] = system: MCF7; experiment: Cytostatic activity against human MCF7 cells preincubated for 24 hrs under serum free condition followed by compound washout and further incubation for 48 hrs in presence of serum by MTT assay; assay type: functional, cell-based; outline: as §1
[14] = system: DU-145; experiment: Cytostatic activity against human DU145 cells preincubated for 24 hrs under serum free condition followed by compound washout and further incubation for 48 hrs in presence of serum by MTT assay; assay type: functional, cell-based; outline: as §1
[15] = system: 4T1; experiment: Cytostatic activity against mouse 4T1 cells preincubated for 24 hrs under serum free condition followed by compound washout and further incubation for 48 hrs in presence of serum by MTT assay; assay type: functional, cell-based; outline: as §1
[16] = Toxicity in SCID mouse xenografted with human HT-29 cells assessed as animal death at 1 mg/kg, ip administered once a week (on days 13 and 20) starting from 13 days post inoculation measured upto 23 days post inoculation; assay type: organism-based; conditions: in vivo
[17] = system: OVCAR-3; experiment: Cytostatic activity against human OVCAR3 cells preincubated for 24 hrs under serum free condition followed by compound washout and further incubation for 48 hrs in presence of serum by MTT assay; assay type: functional, cell-based; outline: as §1
[18] = system: CT26.WT; experiment: Cytostatic activity against mouse CT26.WT cells preincubated for 24 hrs under serum free condition followed by compound washout and further incubation for 48 hrs in presence of serum by MTT assay; assay type: functional, cell-based; outline: as §1
[19] = system: MDA-MB-231; experiment: Cytostatic activity against human MDA-MB-231 cells preincubated for 24 hrs under serum free condition followed by compound washout and further incubation for 48 hrs in presence of serum by MTT assay; assay type: functional, cell-based; outline: as §1
[20] = system: U-87 MG; experiment: Cytostatic activity against human U87 cells preincubated for 24 hrs under serum free condition followed by compound washout and further incubation for 48 hrs in presence of serum by MTT assay; assay type: functional, cell-based, U-87MG ATCC; outline: as §1
[21] = system: WiDr; experiment: Cytostatic activity against human WiDr cells preincubated for 24 hrs under serum free condition followed by compound washout and further incubation for 48 hrs in presence of serum by MTT assay; assay type: functional, cell-based; outline: as §1
[22] = system: A549; experiment: Cytostatic activity against human A549 cells preincubated for 24 hrs under serum free condition followed by compound washout and further incubation for 48 hrs in presence of serum by MTT assay; assay type: functional, cell-based; outline: as §1
[23] = system: B16; experiment: Cytostatic activity against mouse B16 cells preincubated for 24 hrs under serum free condition followed by compound washout and further incubation for 48 hrs in presence of serum by MTT assay; assay type: functional, cell-based; outline: as §1
[24] = system: MRC5; experiment: Cytostatic activity against human MRC5 cells preincubated for 24 hrs under serum free condition followed by compound washout and further incubation for 48 hrs in presence of serum by MTT assay; assay type: ADME, cell-based; outline: as §1
[25] = Cytostatic activity against human WM983B cells preincubated for 24 hrs under serum free condition followed by compound washout and further incubation for 48 hrs in presence of serum by MTT assay; assay type: functional, cell-based; outline: as §1
[26] = Cytostatic activity against human M24 cells preincubated for 24 hrs under serum free condition followed by compound washout and further incubation for 48 hrs in presence of serum by MTT assay; assay type: functional, cell-based; outline: as §1
[27] = Cytostatic activity against human PECAPJ41 cells preincubated for 24 hrs under serum free condition followed by compound washout and further incubation for 48 hrs in presence of serum by MTT assay; assay type: functional, cell-based; outline: as §1
[28] = system: A2058; experiment: Cytostatic activity against human A2058 cells preincubated for 24 hrs under serum free condition followed by compound washout and further incubation for 48 hrs in presence of serum by MTT assay; assay type: functional, cell-based; outline: as §1
[29] = system: HT-29; experiment: Cytostatic activity against human HT-29 cells preincubated for 24 hrs under serum free condition followed by compound washout and further incubation for 48 hrs in presence of serum by MTT assay; assay type: functional, cell-based
Outline: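 HT-29 cells were exposed to the compound for 24 h, washed, and kept a further 48 h. Viability was read by MTT. Absorbances were normalized to untreated controls and fitted by nonlinear regression to dose-response curves to give IC50.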

[30] = Drug uptake in human HT-29 cells at 100 uM incubated for 3 hrs by flow cytometry; assay type: ADME, cell-based; conditions: ht-29, 3 h
Outline: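 HT-29 cells were exposed to 100 µM conjugate for 3 h. Flow cytometry recorded the percentage of Dau-positive cells and the mean fluorescence intensity, in duplicate.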

[31] = Stability in 2.5% fetal bovine serum containing medium assessed as drug decomposition measured as Dau=Aoa-LR-OH and H-RYVHLPYAT-NH2 metabolite formation with loss of sugar content at 30 uM measured after 24 hrs by LC/MS analysis; assay type: ADME, cell-free, Bos taurus; conditions: cattle
Outline: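 Conjugates (30 μM) were incubated at 37 °C in medium containing 2.5% FBS. Samples were taken at 0, 3, 6 and 24 h, quenched with acetic acid, lyophilised, desalted on C18 spin columns and analysed by LC-MS. Cleavage products were identified by mass.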

[32] = Drug uptake in human HT-29 cells at 50 uM after 90 mins by fluorescence based confocal microscopic analysis; assay type: ADME, cell-based; conditions: ht-29, 1.5 h; outline: as §2
[33] = Retention time of the compound using 0.1% TFA in water and 0.1% TFA in acetonitrile-water (80:20 v/v) as eluents by RP-HPLC analysis; assay type: physicochemical
Outline: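 Analytical RP-HPLC. Eluent A was 0.1% TFA in water and eluent B was 0.1% TFA in acetonitrile-water (80:20, v/v). Gradient: 0% B held to 5 min, then to 90% B at 50 min. Flow 1 mL/min, detection at 220 nm. The column was a Phenomenex Aeris Peptide XB-C18 (250×4.6 mm, 3.6 μm) or a Nucleosil C18 (5 μm, 100 Å, 250×4.6 mm), depending on the conjugate series.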

[34] = Stability in serum free medium at 30 uM incubated for 3 hrs by LC/MS analysis
Outline: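 Conjugates (30 μM) were incubated at 37 °C in serum-free medium. Samples were taken at 0 and 3 h, quenched with acetic acid, lyophilised, desalted on C18 spin columns and analysed by LC-MS.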

SMILES: COc1cccc2c1C(=O)c1c(O)c3c(c(O)c1C2=O)C[C@@](O)(C(C)=O)C[C@@H]3O[C@H]1C[C@H](N)[C@H](O)[C@H](C)O1 [DAUNORUBICIN]
IC50 [1]: 0.0133 µM
Activity [2]: Toxic
inhibition in vivo at 1 mg/kg [3]: 84%
IC50 [4]: 0.0213 µM
IC50 [5]: 0.0475 µM
Drug uptake [6]: Active
IC50 [7]: 0.127 µM
IC50 [8]: 0.0267 µM
inhibition in vivo at 1 mg/kg [9]: 30%
Activity [10]: 94%
IC50 [11]: 0.026 µM
IC50 [12]: 0.467 µM
IC50 [13]: 0.286 µM
IC50 [14]: 0.0245 µM
IC50 [15]: 0.0408 µM
Activity [16]: Toxic
IC50 [17]: 0.473 µM
IC50 [18]: 0.126 µM
IC50 [19]: 0.0529 µM
IC50 [20]: 0.0279 µM
IC50 [21]: 0.24 µM
IC50 [22]: 0.0682 µM
IC50 [23]: 0.0089 µM
IC50 [24]: 0.255 µM
IC50 [25]: 0.0443 µM
IC50 [26]: 0.0936 µM
IC50 [27]: 0.0258 µM
IC50 [28]: 0.0333 µM
IC50 [29]: 0.203 µM

Drug uptake [30]: Not Active
Stability [31]: Unstable
Drug uptake [32]: Not Active
Retention time [33]: 31.2 to 31.3 min
IC50 [29]: > 50 µM
SMILES: COc1cccc2c1C(=O)c1c(O)c3c(c(O)c1C2=O)C[C@@](O)(/C(C)=N/OCC(=O)N[C@@H](CC(C)C)C(=O)N[C@@H](CCCNC(=N)N)C(=O)N[C@@H](CCCNC(=N)N)C(=O)N[C@@H](Cc1ccc(O)cc1)C(=O)N[C@H](C(=O)N[C@@H](Cc1cnc[nH]1)C(=O)N[C@@H](CC(C)C)C(=O)N1CCC[C@H]1C(=O)N[C@@H](Cc1ccc(O)cc1)C(=O)N[C@@H](C)C(=O)N[C@H](C(N)=O)[C@@H](C)O)C(C)C)C[C@@H]3O[C@H]1C[C@H](N)[C@H](O)[C@H](C)O1 (X1-LRRYVHLPYAT-NH2)
Stability [34]: Stable
